TRPC6 activator = activates the mouse TRPC6 cation channel; HEK293-TRPC6 membrane potential dye fluorescence; hits give high values; B-score at 10 µM; 310,000 compounds, 0.13% hits; AID 2550;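 active = B-score of the integrated fluorescence ratio above library mean plus 3 SD, and starting fluorescence ratio within library mean plus 5 SD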;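 note: higher score means more depolarization so channel activation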
Target sequence (Q61143 whole entry, looked up): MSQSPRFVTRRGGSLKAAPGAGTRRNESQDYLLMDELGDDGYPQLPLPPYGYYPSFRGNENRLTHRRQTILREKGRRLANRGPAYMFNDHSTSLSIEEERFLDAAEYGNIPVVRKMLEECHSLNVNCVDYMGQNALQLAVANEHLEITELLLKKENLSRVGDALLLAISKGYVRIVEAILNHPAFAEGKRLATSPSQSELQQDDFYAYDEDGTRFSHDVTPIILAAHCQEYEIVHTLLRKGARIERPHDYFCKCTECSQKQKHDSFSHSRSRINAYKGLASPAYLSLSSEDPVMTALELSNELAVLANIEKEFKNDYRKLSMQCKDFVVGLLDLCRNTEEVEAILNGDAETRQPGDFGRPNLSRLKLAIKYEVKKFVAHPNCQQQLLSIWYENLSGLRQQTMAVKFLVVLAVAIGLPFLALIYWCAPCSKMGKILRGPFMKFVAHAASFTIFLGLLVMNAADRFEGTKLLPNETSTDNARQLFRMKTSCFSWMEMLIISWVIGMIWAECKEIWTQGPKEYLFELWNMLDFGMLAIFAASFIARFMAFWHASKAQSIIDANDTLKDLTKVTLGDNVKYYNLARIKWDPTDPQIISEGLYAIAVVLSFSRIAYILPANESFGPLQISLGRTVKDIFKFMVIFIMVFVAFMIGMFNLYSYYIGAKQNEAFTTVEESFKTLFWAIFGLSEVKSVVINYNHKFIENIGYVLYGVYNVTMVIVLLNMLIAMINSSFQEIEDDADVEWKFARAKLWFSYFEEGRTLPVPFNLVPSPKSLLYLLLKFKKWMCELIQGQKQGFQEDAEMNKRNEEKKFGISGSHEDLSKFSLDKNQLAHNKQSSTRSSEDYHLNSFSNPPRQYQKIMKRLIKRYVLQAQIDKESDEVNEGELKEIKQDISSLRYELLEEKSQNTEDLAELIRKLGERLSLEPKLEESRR
TRPC4 act = opens the mouse TRPC4 cation channel; Q9QUQ5; HEK293 TRPC4beta/mu-opioid, Fluo4 calcium fluorescence; hits give high values; B-score at 10 µM; 310,000 compounds, 0.49% hits; AID 2237;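 active = B-score above 5 SD of library B-scores, and initial fluorescence ratio not above library mean plus 5 SD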;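 note: positive B-score marks a calcium rise read as TRPC4 activation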
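Test system: HEK293 cells stably co-expressing mouse TRPC4beta and mu-opioid receptor | Schedule: Fluo4 dye loading 45 min at room temperature, 110 s recording | Measured by: Kinetic Fluo4 calcium fluorescence, 5 s baseline at 1 Hz | Evaluation: B score of integrated ratio | Controls: Buffer (low) and maximal DAMGO (high)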
TRPC4 inh = inhibitors of mouse TRPC4 channel | 300,000 compounds, 0.39% hits | B-score at 10 µM | HEK293 TRPC4beta/mu-opioid, DAMGO-evoked Fluo4 calcium flux; hits give low values | AID 2247;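 active = B-score over 3 SD under the library average, no early fluorescence shift, positive overall ratio signal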
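test system = HEK293 cells with stable TRPC4beta plus mu-opioid receptor expression | detection = Fluo4 Ca2+ flux fluorescence | read-out = integrated fluorescence ratio relative to baseline, converted to per-well B score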
TRPC4 PAM = TRPC4 (mouse) allosteric potentiation | HEK293 TRPC4beta/mu-opioid, DAMGO EC20, Fluo-4 Ca2+ flux; hits give high values | 310,000 compounds, 0.42% hits | B-score at 10 µM | AID 2227 | Q9QUQ5;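 active = B-score of calcium response area above 5 SD of library B-scores, with initial fluorescence ratio within 5 SD of library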;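 note: B-score of integrated fluorescence ratio over time as area under calcium response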
TRPC6 inh = mouse TRPC6 channel inhibition; HEK293-TRPC6, membrane potential dye, ACh-evoked depolarization; hits give low values; AID 2553; Q61143; 310,000 compounds, 1.1% hits; B-score at 10 µM;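 active = B-score under library mean minus 3 SD, initial fluorescence not abnormally high, positive integrated signal ratio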;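 note: B-score derived from integrated fluorescence ratio over the kinetic read; more negative B-score means stronger inhibition of depolarization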
Active calls of the source: *. An excerpt weighted towards active compounds, which were near 2.3% of everything screened.

What do the screens show for `CC1OC(OC2C(OC3C(O[C@H]4CC[C@]5(C)C6C=C[C@]78OC[C@@]9(CC[C@@H](C)[C@H](C)C97)[C@H](O)C[C@@]8(C)[C@]6(C)CC[C@H]5C4(C)C)OC(C)C(O)C3O)OC(CO)C(O)C2O)C(O)C(O)C1O` (stereo not given in full)?
TRPC6 activator: inactive; TRPC4 act: 376*; TRPC4 inh: inactive; TRPC4 PAM: 17*; TRPC6 inh: -5.07*

Results for C=CCN1C(=O)/C(=C/C=C2/N(CC)c3ccc(S(=O)(=O)N(C)C)cc3N2CC)SC1=S ?
TRPC6 activator: inactive; TRPC4 act: 64*; TRPC4 inh: inactive; TRPC4 PAM: 10*; TRPC6 inh: inactive

What do the screens show for `O=C(Nc1ccncc1)c1ccc(Cl)c(S(=O)(=O)N2CCc3ccccc32)c1`?
TRPC6 activator: inactive; TRPC4 act: 95*; TRPC4 inh: inactive; TRPC4 PAM: inactive; TRPC6 inh: inactive

What do the screens show for `C=CCn1c(CCNC(=O)C(C)(C)C)nc2ccccc21`?
TRPC6 activator: inactive; TRPC4 act: 146*; TRPC4 inh: inactive; TRPC4 PAM: inactive; TRPC6 inh: inactive

Results for CCOC(=O)c1cnc2ccc(C(=O)OC)cc2c1Nc1ccc2c(c1)OCCO2 ?
TRPC6 activator: inactive; TRPC4 act: inactive; TRPC4 inh: inactive; TRPC4 PAM: inactive; TRPC6 inh: inactive

How did CC(Oc1ccccc1C(N)=O)C(=O)Nc1ccc(S(=O)(=O)N2CCCC2)cc1 (stereo not given) do in these assays?
TRPC6 activator: inactive; TRPC4 act: inactive; TRPC4 inh: inactive; TRPC4 PAM: inactive; TRPC6 inh: inactive

Results for S=C(NCC1CCCO1)NC1CCCC1 (stereo not given) ?
TRPC6 activator: inactive; TRPC4 act: inactive; TRPC4 inh: inactive; TRPC4 PAM: inactive; TRPC6 inh: inactive

Results for NCCOc1ccc(C23CC4CC(CC(C4)C2)C3)cc1 ?
TRPC6 activator: inactive; TRPC4 act: inactive; TRPC4 inh: inactive; TRPC4 PAM: inactive; TRPC6 inh: inactive

Results for CCOC(=O)C(C)Sc1cc(CS(=O)(=O)c2ccccc2)nc(-c2ccccc2)n1 (stereo not given) ?
TRPC6 activator: inactive; TRPC4 act: inactive; TRPC4 inh: inactive; TRPC4 PAM: inactive; TRPC6 inh: inactive

Results for Cc1ccc(-c2nnn(CC(=O)N(Cc3ccco3)C(C(=O)NC3CCCC3)c3cccs3)n2)o1 (stereo not given) ?
TRPC6 activator: inactive; TRPC4 act: inactive; TRPC4 inh: inactive; TRPC4 PAM: inactive; TRPC6 inh: inactive

What do the screens show for `N=c1oc2ccc(Br)cc2cc1C(=O)NCc1ccc(F)cc1`?
TRPC6 activator: inactive; TRPC4 act: inactive; TRPC4 inh: inactive; TRPC4 PAM: 12*; TRPC6 inh: inactive

What do the screens show for `CCCc1ccc(OCc2ccc(C(=O)N3CCSCC3)o2)cc1`?
TRPC6 activator: inactive; TRPC4 act: inactive; TRPC4 inh: inactive; TRPC4 PAM: 20*; TRPC6 inh: inactive

How did CCN(CC)CCn1c(NCc2ccco2)nc2ccccc21 do in these assays?
TRPC6 activator: inactive; TRPC4 act: inactive; TRPC4 inh: inactive; TRPC4 PAM: inactive; TRPC6 inh: inactive

How did CCOC(=O)C1CCN(C(c2ccccn2)c2c(C)[nH]c3ccccc23)CC1 (stereo not given) do in these assays?
TRPC6 activator: inactive; TRPC4 act: inactive; TRPC4 inh: inactive; TRPC4 PAM: inactive; TRPC6 inh: -5.83*

Results for CC(/C=N/n1c(-c2cccnc2)n[nH]c1=S)=C\c1ccccc1 ?
TRPC6 activator: inactive; TRPC4 act: inactive; TRPC4 inh: inactive; TRPC4 PAM: inactive; TRPC6 inh: inactive

What do the screens show for `Cc1ccc(N(C(=O)c2csnn2)C(C(=O)NC2CCCC2)c2cccnc2)c(C)c1` (stereo not given)?
TRPC6 activator: inactive; TRPC4 act: inactive; TRPC4 inh: inactive; TRPC4 PAM: inactive; TRPC6 inh: inactive

How did O=Nc1c(O)n(Cc2cccc(C(F)(F)F)c2)c2ccccc12 do in these assays?
TRPC6 activator: inactive; TRPC4 act: inactive; TRPC4 inh: inactive; TRPC4 PAM: inactive; TRPC6 inh: inactive

How did CCN(Cc1ccccc1)c1ccc(/C=N/NC(=S)NC(C)C)cc1 do in these assays?
TRPC6 activator: inactive; TRPC4 act: inactive; TRPC4 inh: inactive; TRPC4 PAM: inactive; TRPC6 inh: inactive

What do the screens show for `O=C(N/N=C/c1ccncc1)c1nn(Cc2ccccc2)c(=O)c2ccccc12`?
TRPC6 activator: inactive; TRPC4 act: inactive; TRPC4 inh: inactive; TRPC4 PAM: inactive; TRPC6 inh: inactive

How did Cc1cc(C)c(C)c(OCCCN(C)C)c1 do in these assays?
TRPC6 activator: inactive; TRPC4 act: 126*; TRPC4 inh: inactive; TRPC4 PAM: 13*; TRPC6 inh: inactive

Assay outcomes from PubChem.
